The values below come from ChEMBL document CHEMBL5236592, “Induction of Ferroptosis in Glioblastoma and Ovarian Cancers by a New Pyrrole Tubulin Assembly Inhibitor” (J Med Chem, 2022).

The source made the active and inactive calls. No cut-off for these calls is given here.

For data set [1], the system named is Mus musculus. The data set can be described thus: Upregulation of Htra2 mRNA expression in tumor of BALB/C nu/nu mouse xenografted with human U-87 MG cells at 25 mg/kg, ip administered every 2 days for 40 days by qPCR analysis. Type of data set: functional, organism-based. Conditions: time 40.0 day. The procedure, abridged:
(§1)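 Female BALB/c nu/nu mice, 10 weeks old, 4 per group. Inoculated s.c. with 1 × 10^8 cells/mL of log-phase U-87 MG or SKOV-3 cells. Dosed i.p. with 100 μL at 25 mg/kg every 2 days; controls got 100 μL saline. Tumors harvested on day 40. RNA extracted from about 20 mg of tissue. qPCR panel of 69 genes, 40 cycles (94 °C 20 s, 60 °C 34 s). Analysed by 2–ΔΔCt; fold ≥1.5 taken as increased.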
(In general: Xenograft models place foreign cells or tissue in a host animal.)

For data set [2], the system named is SK-OV-3. The data set can be described thus: Induction of ferroptosis-mediated antitumor activity against human SK-OV-3 cells xenografted in BALB/C nu/nu mouse assessed as increase in […] level in tumor at 25 mg/kg, ip administered every 2 days for 40 days by biochemical analysis. Conditions: time 40.0 day. Format: functional, organism-based. The procedure, abridged: (§2)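 U-87 MG or SKOV-3 sc xenografts (1 × 10^8 cells/mL) in female BALB/c nu/nu mice, 4 per group. Given 25 mg/kg ip in 100 μL every 2 days, or saline. Tumors harvested on day 40 and assayed for LPO, MDA, lactic acid, total glutathione (GSH + GSSG), ATP and Fe2+.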

The subject of data set [3] is Mus musculus. The experiment in a line: Upregulation of Acsf2 mRNA expression in tumor of BALB/C nu/nu mouse xenografted with human U-87 MG cells at 25 mg/kg, ip administered every 2 days for 40 days by qPCR analysis. Format: functional, organism-based. Conditions: time 40.0 day. The procedure, abridged:
(§3)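 Female BALB/c nu/nu mice bearing sc U-87 MG or SKOV-3 xenografts were dosed ip at 25 mg/kg (100 μL) every 2 days, or given saline, and tumors were taken at day 40. RNA was extracted from about 20 mg of tissue. qPCR ran 40 cycles (95 °C 15 min; 94 °C 20 s; 60 °C 34 s) on a 69-gene panel. Fold change was by 2^–ΔΔCt, with ≥1.5 counted as increased.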

Data set [4] relates to SK-OV-3. The data set can be described thus: Induction of ferroptosis-mediated antitumor activity against human SK-OV-3 cells xenografted in BALB/C nu/nu mouse assessed as increase in malondialdehyde level in tumor at 25 mg/kg, ip administered every 2 days for 40 days by biochemical analysis. Type of data set: functional, organism-based. As to conditions: time 40.0 day. An outline of the steps: as §2

Data set [5] concerns T-cell line. The experiment in a line: Cytotoxicity against human primary T-lymphocytes assessed as reduction in cell viability at 0.1 uM incubated for 48 to 72 hrs by Annexin V- APC/PI staining based flow cytometry analysis. Format: toxicity. As to conditions: time 48-72 hrs. The procedure, abridged:
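T lymphocytes negatively selected from healthy-donor PBMCs isolated by density gradient. Cultured at 1.5 × 10^6/mL with 0.1, 1.0 or 2.5 μM compound, DMSO vehicle or untreated, for 48 or 72 h. Stained with annexin V-APC and propidium iodide; early and late apoptotic fractions counted by flow cytometry.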

In data set [6] the test system is Mus musculus. The data set can be described thus: Upregulation of Hspb1 mRNA expression in tumor of BALB/C nu/nu mouse xenografted with human SK-OV-3 cells at 25 mg/kg, ip administered every 2 days for 40 days by qPCR analysis. Type of data set: functional, organism-based. Conditions: time 40.0 day. The procedure, abridged: as §1
The test system of data set [7] is Mus musculus. The data set can be described thus: Upregulation of Nrf2 mRNA expression in tumor of BALB/C nu/nu mouse xenografted with human SK-OV-3 cells at 25 mg/kg, ip administered every 2 days for 40 days by qPCR analysis. Type of data set: functional, organism-based. As to conditions: time 40.0 day. An outline of the steps: as §1
In data set [8] the test system is U-87MG ATCC. The experiment in a line: Induction of ferroptosis-mediated antitumor activity against human U-87 MG cells xenografted in BALB/C nu/nu mouse assessed as increase in Fe2+ level in tumor at 25 mg/kg, ip administered every 2 days for 40 days. Type of data set: functional, organism-based. Conditions: time 40.0 day. An outline of the steps:
as §2

Data set [9] concerns Mus musculus. The experiment in a line: Upregulation of Acsl4 mRNA expression in tumor of BALB/C nu/nu mouse xenografted with human U-87 MG cells at 25 mg/kg, ip administered every 2 days for 40 days by qPCR analysis. Format: functional, organism-based. Conditions: time 40.0 day. The procedure, abridged:
as §3

In data set [10] the test system is SK-OV-3. The data set can be described thus: Induction of ferroptosis-mediated antitumor activity against human SK-OV-3 cells xenografted in BALB/C nu/nu mouse assessed as reduction in GPX4 protein expression in tumor at 25 mg/kg, ip administered every 2 days for 40 days by immunofluoresence staining based assay. Conditions: time 40.0 day. Type of data set: functional, organism-based. The procedure, abridged: (§4)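 Xenografts of U-87 MG or SKOV-3 (1 × 10^8 cells/mL, sc) in female BALB/c nu/nu mice, 4 per group. Treated ip at 25 mg/kg in 100 μL every 2 days versus saline, tumors collected at day 40. Paraffin sections (6 μm) were blocked at 37 °C for 30 min, then incubated with rabbit anti-GPX4 or anti-FTH1 and then Alexa Fluor 488 anti-rabbit, each for 45 min at 37 °C.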

The test system of data set [11] is Mus musculus. The data set can be described thus: Upregulation of Sat1 mRNA expression in tumor of BALB/C nu/nu mouse xenografted with human U-87 MG cells at 25 mg/kg, ip administered every 2 days for 40 days by qPCR analysis. Format: functional, organism-based. As to conditions: time 40.0 day. The procedure, abridged: as §1
The subject of data set [12] is Mus musculus. The experiment in a line: Upregulation of Gclc mRNA expression in tumor of BALB/C nu/nu mouse xenografted with human U-87 MG cells at 25 mg/kg, ip administered every 2 days for 40 days by qPCR analysis. Format: functional, organism-based. As to conditions: time 40.0 day. An outline of the steps: as §3
In data set [13] the test system is Mus musculus. The experiment in a line: Upregulation of Clsd1 mRNA expression in tumor of BALB/C nu/nu mouse xenografted with human U-87 MG cells at 25 mg/kg, ip administered every 2 days for 40 days by qPCR analysis. Format: functional, organism-based. Conditions: time 40.0 day. An outline of the steps: as §3
In data set [14] the test system is SK-OV-3. The experiment in a line: Induction of ferroptosis-mediated antitumor activity against human SK-OV-3 cells xenografted in BALB/C nu/nu mouse assessed as reduction in FTH1 protein expression in tumor at 25 mg/kg, ip administered every 2 days for 40 days by immunofluoresence staining based assay. Conditions: time 40.0 day. Type of data set: functional, organism-based. The procedure, abridged: as §4

Turning to `COc1cc(C(=O)c2cn(-c3ncccn3)cc2-c2ccco2)cc(OC)c1OC`, the outcome in data set [1], in data set [2], in data set [3], in data set [4], in data set [6] and in data set [7] was Active. For the same molecule, the result in data set [8], in data set [9], in [10], in data set [11], in data set [12] and in data set [13] was Active. Further, the result in data set [14] was Active. Further, the Activity result in [5] is reported as “Non-Toxic”.
